Laboratory results published in article PMC8566757 (Food Chemistry: X, 2021).

Experiments:
xanthine oxidase [1] = target: T1, xanthine oxidase (Bos taurus, UniProt P80457); assay: Uric acid formation catalyzed by XO; assay type: biochemical
Procedure, shortened: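 Xanthine oxidase (Grade IV) was run in 40 mM sodium carbonate with 0.1 mM EDTA, pH 10.0, at 25 °C. Xanthine was 0–200 µM, and test compound came from a 10 mM DMSO stock. Start with 0.04 unit XO and record uric acid at 293 nm for 60 s. Rate came from the linear rise, against a DMSO control. IC50 was taken at 200 µM xanthine. Mode and kinetic parameters were fitted from ≥3 separate runs.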

xanthine oxidase [2] = target: T1, xanthine oxidase; assay: O2- generation catalyzed by XO; assay type: biochemical
[3] = Scavenging of DPPH radicals and initial scavenging rate; details: for DPPH activity: 20 min, 25 °C, pH 5.5
Procedure, shortened: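 DPPH (3 mM ethanolic stock) was mixed with 100 mM acetate buffer (pH 5.5) and ethanol. Test compound (10 mM DMSO stock) was added, with DMSO as control, and kept at 25 °C for 20 min. Absorbance was read at 517 nm (ε = 8.32 X 103). The initial rate came from the absorbance drop just after compound addition. Runs were done ≥3 times.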

T1 sequence (P80457 whole entry): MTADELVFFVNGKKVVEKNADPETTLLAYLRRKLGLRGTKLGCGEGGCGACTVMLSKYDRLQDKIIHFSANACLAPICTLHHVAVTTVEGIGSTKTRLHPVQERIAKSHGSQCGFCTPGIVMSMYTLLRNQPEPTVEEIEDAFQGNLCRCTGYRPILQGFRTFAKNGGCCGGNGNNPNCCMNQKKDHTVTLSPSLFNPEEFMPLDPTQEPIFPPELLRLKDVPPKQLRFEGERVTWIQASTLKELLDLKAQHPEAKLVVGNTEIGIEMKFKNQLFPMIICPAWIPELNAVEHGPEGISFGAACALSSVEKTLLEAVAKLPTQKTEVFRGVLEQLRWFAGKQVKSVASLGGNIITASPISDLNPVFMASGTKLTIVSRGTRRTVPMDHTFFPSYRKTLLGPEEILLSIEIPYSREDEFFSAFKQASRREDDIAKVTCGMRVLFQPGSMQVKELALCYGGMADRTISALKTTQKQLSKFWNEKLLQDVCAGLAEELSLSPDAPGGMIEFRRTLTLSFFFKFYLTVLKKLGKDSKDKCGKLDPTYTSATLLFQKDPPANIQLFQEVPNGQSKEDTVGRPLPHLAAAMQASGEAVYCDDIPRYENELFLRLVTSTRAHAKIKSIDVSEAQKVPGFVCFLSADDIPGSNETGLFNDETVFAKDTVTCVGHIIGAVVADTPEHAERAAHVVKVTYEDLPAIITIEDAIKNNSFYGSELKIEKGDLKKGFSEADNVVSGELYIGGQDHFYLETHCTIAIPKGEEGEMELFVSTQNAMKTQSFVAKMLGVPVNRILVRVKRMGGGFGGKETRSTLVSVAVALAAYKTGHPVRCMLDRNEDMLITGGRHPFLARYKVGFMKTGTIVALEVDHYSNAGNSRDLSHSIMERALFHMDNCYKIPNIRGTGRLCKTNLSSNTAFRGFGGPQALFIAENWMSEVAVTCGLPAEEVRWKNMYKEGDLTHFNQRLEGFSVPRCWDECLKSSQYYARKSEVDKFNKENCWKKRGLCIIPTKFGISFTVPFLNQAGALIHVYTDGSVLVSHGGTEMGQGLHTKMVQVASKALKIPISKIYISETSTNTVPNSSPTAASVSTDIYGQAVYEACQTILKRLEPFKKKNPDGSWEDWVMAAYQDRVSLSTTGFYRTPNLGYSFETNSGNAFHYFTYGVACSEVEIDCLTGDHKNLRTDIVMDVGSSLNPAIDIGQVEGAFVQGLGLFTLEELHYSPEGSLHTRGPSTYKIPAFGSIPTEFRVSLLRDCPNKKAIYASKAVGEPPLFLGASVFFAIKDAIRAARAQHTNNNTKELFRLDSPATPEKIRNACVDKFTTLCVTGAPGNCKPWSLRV

| IC50 (xanthine oxidase [1]) | IC50 (xanthine oxidase [2]) | Ki (xanthine oxidase [2]) | Ki (xanthine oxidase [1]) | Inhibition kinetics (mode) of uric acid formation (xanthine oxidase [1]; versus xanthine) | K’i, inhibition of O2- generation using xanthine oxidase (xanthine oxidase [2]; mixed type kinetics, xanthine 0 – 200 µM, pH 10.0) | Inhibition kinetics (mode) of O2- generation (xanthine oxidase [2]; xanthine 0 – 200 µM) | Structure (SMILES) | DPPH activity [3] | Initial rate of DPPH scavenging ([3]; after the addition of sample solution) |
| --- | --- | --- | --- | --- | --- | --- | --- | --- | --- |
| > 50 µM | 49 ± 1 µM | 19 ± 2 µM |  |  |  |  | OC[C@H]1O[C@@H](Oc2cc(O)cc(/C=C/c3ccc(O)cc3)c2)[C@H](O)[C@@H](O)[C@@H]1O [Resveratrol-3-glucoside (2), Resveratrol-3-glucoside] | 0.59 ± 0.15 DPPH molecules / a molecule of stilbene compound |  |
| 34 ± 4 µM | 21 ± 3 µM | 7.1 ± 1 µM | 7.7 ± 0.7 µM | competitive inhibition |  |  | Oc1ccc(/C=C/c2cc(O)cc(O)c2)cc1 [Resveratrol (1), Resveratrol] | 0.72 ± 0.27 DPPH molecules / a molecule of stilbene compound |  |
| 15 ± 5 µM | 4.5 ± 0.4 µM | 2.2 ± 0.1 µM | 6.7 ± 1.6 µM |  | 21.1 ± 1.0 µM | mixed type | Oc1cc(O)cc(/C=C/c2ccc(O)c(O)c2)c1 [Piceatannol (6), Piceatannol] | 2.45 ± 0.13 DPPH molecules / a molecule of stilbene compound | 3.75 µmol/L/s |
| > 50 µM | 124 ± 16 µM | 43 ± 5 µM |  |  |  |  | COc1cc(/C=C/c2ccc(O)cc2)cc(OC)c1 [Pterostilbene (5), Pterostilbene] | 0.74 ± 0.10 DPPH molecules / a molecule of stilbene compound |  |
